# Results from article PMC4714953 (Antiviral therapy, 2015).
# Like-named read-outs stand apart in the source and are kept apart here.
# Tests used:
# [1] = cited from earlier work; for AUC0–12: plasma
# [2] = Hepatic vaniprevir concentration by core needle biopsy; assay type: in vivo, human; conditions: for concentration at 12 h / Kp at 6 h: human, liver, oral, mean; for concentration at 12 h: Liver concentration C12h, mean (one subject), 12 h post-dose day 4; for Kp at 6 h: Liver:plasma ratio C6h, 6 h post-dose day 4
# Summary of the method: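 Genotype 1 chronic HCV patients (n=3), non-cirrhotic, treatment-experienced, fixed sequence: 600 mg twice daily days 1–3 and a single dose on day 4, then after at least 30 days off drug, 300 mg on the same schedule. Ultrasound-guided core needle biopsy of the right hepatic lobe 6 or 12 h after the day-4 dose. Tissue weighed, stored at −70°C, homogenized in human EDTA plasma, extracted liquid–liquid at acidic pH, then LC-MS/MS (0.1–200 µg/g). Liver/plasma ratio calculated.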
# [3] = chimpanzees, 10 mg/kg oral, cited from earlier work
# [4] = system: liver organic anion-transporting polypeptides; conditions: cited from earlier work
# [5] = rat, dog and rhesus monkey; cited from earlier work
# [6] = Plasma vaniprevir pharmacokinetics; assay type: in vivo, human; conditions: for AUC(0-t) / Cmax / Tmax / half-life / concentration at 12 h: human, plasma, oral
# Summary of the method: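 Same patients and fixed-sequence regimen: 600 mg then 300 mg twice daily days 1–3, single dose on day 4, at least 30-day washout between periods. Day-4 plasma over the 12-h dosing interval. LC-MS/MS, linear 1–1,000 ng/ml, CV under 10%, accuracy within ±10.0%. AUC0–12, Cmax, C12h, Tmax and t½ derived using nominal times. Tmax as median (min–max), t½ as harmonic mean ±pseudo sd.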
# [7] = system: HCV RNA; test: Decline of HCV RNA in patients on vaniprevir; assay type: in vivo; conditions: genotype 1 chronic HCV patients
# [8] = 300 mg to 600 mg twice daily, day 4
structure (smiles),measurement,setting,value
CC[C@@H]1C[C@]1(NC(=O)[C@@H]1C[C@@H]2CN1C(=O)[C@H](C(C)(C)C)NC(=O)OCC(C)(C)CCCCc1cccc3c1CN(C3)C(=O)O2)C(=O)NS(=O)(=O)C1CC1 [vaniprevir],Plasma vaniprevir Tmax,[1]; humans,1.5 to 3 h
same,AUC0–12,[1]; 300 mg twice daily,5.15 µM/h
same,AUC0–12,[1]; 600 mg twice daily,23.36 µM/h
same,concentration at 12 h,"[2]; 300 mg, 300 mg twice daily",29400 nM
same,Kp at 6 h,"[2]; 300 mg, 300 mg twice daily",166
same,concentration at 12 h,"[2]; 600 mg, 600 mg twice daily",53700 nM
same,Kp at 6 h,"[2]; 600 mg, 600 mg twice daily",67.3
same,"Hepatic concentrations, 600 mg versus 300 mg twice daily regimen",[2]; mean liver concentrations at 6 and 12 h post-dose,twofold higher
same,Maximum liver concentration,[3]; reached at 12 h after dosing,31 µM
same,Plasma AUC0–24,[3],5.2 µM/h
same,Liver organic anion-transporting polypeptides transport in vitro,[4],saturated at high concentrations
same,Liver concentrations at 24 h post-dose,[5],200 to 600 nM
same,Increase in plasma AUC0–12 with a twofold increase in dose,[6]; [8],approximately fivefold
same,Increase in plasma C12h with a twofold increase in dose,[6]; [8],approximately sevenfold
same,Increase in plasma Cmax with a twofold increase in dose,[6]; [8],approximately fivefold
same,AUC(0-t),[6]; 300 mg,10.6 µM·h
same,Cmax,[6]; 300 mg,2600 nM
same,Tmax,[6]; 300 mg,2 h
same,half-life,[6]; 300 mg,6.3 ± 1.4 h
same,concentration at 12 h,"[6]; 300 mg, C12 h, plasma trough, day 4, 300 mg twice daily, n=3, arithmetic mean ±SD [CV%]",160 nM
same,concentration at 12 h,"[6]; 300 mg, Plasma concentration C12h, mean, mean (one subject, Table 1), 300 mg twice daily, 12 h post-dose day 4",120 nM
same,AUC(0-t),[6]; 600 mg,59.5 µM·h
same,Cmax,[6]; 600 mg,13500 nM
same,Tmax,[6]; 600 mg,3 h
same,half-life,[6]; 600 mg,3.6 ± 1 h
same,concentration at 12 h,"[6]; 600 mg, C12 h, plasma trough, day 4, 600 mg twice daily, n=3, arithmetic mean ±SD [CV%]",1110 nM
same,concentration at 12 h,"[6]; 600 mg, Plasma concentration C12h, mean, mean (one subject, Table 1), 600 mg twice daily, 12 h post-dose day 4",190 nM
same,Decline of HCV RNA by day 2,[7]; 300 mg twice daily,approximately 3 log
same,Decline of HCV RNA by day 2,[7]; 600 mg twice daily,approximately 4 log
